Broadly, the IC50 is the concentration that inhibits the measured activity by half. As usually defined, the CC50 is the concentration that lowers cell viability or growth by half.

Data on four compounds can be found in ChEMBL document CHEMBL5038580 (J Med Chem, 2022).

Data set [1] relates to Human immunodeficiency virus 1. The experiment in a line: Antiviral activity against HIV 1 25710-2 subtype C assessed as inhibition of viral entry preincubated for 30 min followed by U87-CD4-[…] positive cells addition and culture medium replacement after 12 hrs post infection and measured after 48 hrs by luciferase assay. The conditions noted are these: Human immunodeficiency virus 1, 25710-2 subtype C. Format: functional, organism-based. The gist of the method: (§1)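 U87 CD4+ CCR5+ cells (1 × 10^4/well) were seeded and grown for 12 h at 37 °C, 5% CO2. Diluted peptides were mixed with pseudovirus for 30 min at 37 °C and then put on the cells. Medium was replaced 12 h post-infection. Cells were lysed 48 h later and luciferase was read. Three independent experiments, mean ± SD.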

Data set [2] concerns Human immunodeficiency virus 1. As to the kind of experiment: Antiviral activity against HIV 1 JRFL subtype B assessed as inhibition of viral entry preincubated for 30 min followed by U87-CD4-[…] positive cells addition and culture medium replacement after 12 hrs post infection and measured after 48 hrs by luciferase assay. Format: functional, organism-based. The note with it: Human immunodeficiency virus 1, JRFL subtype B. The gist of the method:
as §1

Data set [3] concerns Human immunodeficiency virus 1. As to the kind of experiment: Antiviral activity against HIV-1 IIIB assessed as inhibition of HIV-1 Env mediated cell-cell fusion in MT-2 cells preincubated for 30 mins followed by cell addition and measured after 2 hrs by calcein AM staining based fluorescence microscopy. The format is functional, organism-based. The note with it: Human immunodeficiency virus 1, IIIB, MT2. The gist of the method: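 H9/HIV-1 IIIB cells were labelled with Calcein AM for 30 min at 37 °C, washed, and resuspended in RPMI/10% FBS. They were incubated with diluted peptides for 30 min at 37 °C. MT-2 cells (1 × 10^5) were then added and cultured for 2 h at 37 °C. Fused cells were counted by fluorescence microscopy and IC50 was calculated. Three independent experiments.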

Data set [4] has as its system Human immunodeficiency virus 1. As to the kind of experiment: Antiviral activity against HIV 1 BaL(R5) incubated overnight by ELISA analysis. Format: functional, organism-based. The conditions noted are these: Human immunodeficiency virus 1, BaL(R5). The gist of the method:
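Peptides were diluted in FBS-free RPMI 1640 and mixed with 100 TCID50 HIV-1 BaL. CEMx174 5.25 M7 cells (10^4) were added and cultured overnight at 37 °C, then medium was changed to RPMI/10% FBS. After 6 more days, supernatants were lysed with 5% Triton X-100 and p24 was measured by ELISA. IC50 calculated from three independent experiments.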

Data set [5] concerns Human immunodeficiency virus 1. As to the kind of experiment: Antiviral activity against HIV 1 IIIB([…]) incubated overnight by ELISA analysis. The format is functional, organism-based. In a few lines:
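Peptides were diluted in FBS-free RPMI 1640 and mixed with 100 TCID50 HIV-1 IIIB. MT-2 cells (10^4) were added and cultured overnight at 37 °C, then medium was changed to RPMI/10% FBS. After 3 more days, supernatants were lysed with 5% Triton X-100 and p24 was measured by ELISA. IC50 calculated from three independent experiments.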
A general note: An ELISA detects its analyte on a solid surface through an enzyme-linked reagent.

Data set [6] in a line: in vitro. The conditions noted are these: human, MT2 cells.
The next data set relates to Huh-7. As to the kind of experiment: Cytotoxicity against human Huh7 cells incubated for 48 hrs by CCK-8 assay. The format is functional. In a few lines: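 Huh-7 cells (100 μL at 1 × 10^5 cells/mL) were preincubated 12 h at 37 °C, 5% CO2. Serially diluted peptide was added for 48 h, with a no-peptide blank and a Triton X-100 positive control. CCK-8 was added for 2 h and absorbance read at 450 nm. Three independent experiments, mean ± SD.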

A further data set has as its system Mus musculus. The experiment in a line: Antiviral activity against MERS-COV infected in BALB/c mouse at 0.023 mmol/kg, iv measured upto 12 hrs. The format is functional, organism-based. The conditions noted are these: time hrs <=12. In a few lines: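 Peptide in PBS (pH 7.4) was given at 0.023 mmol/kg i.v. to three male BALB/c mice aged 8 weeks. Sera were tested in a 2 h S-mediated fusion assay with Huh-7 target cells. The serum dilution giving 50% fusion inhibition was calculated. Significance by Student's t test.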

In data set [7] the test system is SARS-CoV-2. The experiment in a line: Antiviral activity against SARS-CoV-2 transfected in 293T cells assessed as inhibition of viral S protein mediated membrane fusion to 293T/ACE2 cells at 20 uM incubated for 24 hrs by fluorescence microscopy analysis. The format is functional, organism-based. The conditions noted are these: Severe acute respiratory syndrome coronavirus 2, HEK-293T. The gist of the method: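 Single-concentration screen at 20 μM. Effector 293T cells expressing S/EGFP (10^4) were added to ACE2-293T target cells (10^5/well) and co-incubated at 37 °C for 24 h. Fusion was scored by fluorescence microscopy from counts of fused and unfused cells.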

In data set [8] the test system is Human coronavirus OC43. The experiment in a line: Antiviral activity against HCoV-OC43 assessed as inhibition of viral S-protein mediated cell-cell fusion in Huh7 cells preincubated for 30 mins followed by cell addition and measured after 24 hrs. The note with it: Betacoronavirus 1, OC43, Huh-7. The format is functional, cell-based. The gist of the method:
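Effector HEK293T cells were transfected with an OC43 spike/GFP plasmid and harvested after 36 h. They were preincubated with diluted peptides at 37 °C for 30 min, then co-incubated with Huh-7 target cells in the presence of trypsin for 24 h. Inhibition was calculated from counts of fused and unfused cells. Three independent experiments, mean ± SD.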

Data set [9] relates to Human coronavirus OC43. The experiment in a line: Antiviral activity against HCoV-OC43 assessed as reduction in viral infection preincubated for 30 mins followed by RD cells addition and measured after 3 days by CCK-8 assay. Format: functional. The note with it: Betacoronavirus 1, OC43, RD. The gist of the method: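 HCoV-OC43 (100 TCID50) was mixed with diluted peptides for 30 min at 37 °C, then added to RD cells. After 3 days, cytopathic effect was read by CCK-8. Three independent experiments, mean ± SD.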
A general note: Formazan colour is commonly taken as a measure of viable cells.

Data set [10] can be described thus: in vitro. The note with it: human, RD cells.
The subject of data set [11] is SARS-CoV-2. The experiment in a line: Antiviral activity against SARS-CoV-2 transfected in 293T cells assessed as inhibition of viral S protein mediated membrane fusion to 293T/ACE2 cells incubated for 24 hrs by fluorescence microscopy analysis. The format is functional, organism-based, HEK293T. The conditions noted are these: Severe acute respiratory syndrome coronavirus 2, HEK-293T. The gist of the method:
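Effector 293T cells were transfected with an S/EGFP plasmid for 48 h and collected in FBS-free DMEM. ACE2-293T target cells (10^5/well) were plated 6–8 h before fusion. Effector cells (10^4) were added with graded peptide dilutions and co-incubated at 37 °C for 24 h. Percent inhibition was calculated from fused and unfused cell counts under fluorescence microscopy.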

The source made the active and inactive calls. The calls are words filed in the database; no cut-off is given here. Residues, ends and D or L forms follow the SMILES beside them.

For enfuvirtide, the concentration for half-maximal inhibition (IC50) in data set [1] was 11.5 nM; in data set [2], 7.86 nM; in [3], 24 nM; in data set [4] it was 1.58 nM; in data set [5], 17.8 nM. The compound also yielded a CC50 at 48 h in the data set “in vitro [6]” greater than 10000 nM.
`CC[C@H](C)[C@H](NC(=O)[C@H](Cc1ccc(O)cc1)NC(=O)[C@H](CO)NC(=O)[C@H](CCC(=O)O)NC(=O)[C@H](CCC(=O)O)NC(=O)[C@H](CC(C)C)NC(=O)[C@H](CCCCN)NC(=O)[C@H](CCCCN)NC(=O)[C@@H](NC(=O)[C@@H](NC(=O)[C@H](CCC(=O)O)NC(=O)[C@H](CCC(=O)O)NC(=O)[C@H](CC(C)C)NC(=O)[C@H](CCCCN)NC(=O)[C@H](CCCCN)NC(=O)[C@H](CCSC)NC(=O)[C@H](CCC(=O)O)NC(=O)[C@H](Cc1ccc(O)cc1)NC(=O)[C@H](CCC(=O)O)NC(=O)[C@H](CC(C)C)NC(=O)[C@H](CC(=O)O)NC(=O)[C@H](CC(C)C)NC(=O)[C@H](CC(C)C)NC(=O)[C@@H](NC(=O)[C@@H](NC(=O)[C@H](CC(N)=O)NC(=O)[C@@H](NC(=O)[C@H](CCC(N)=O)NC(=O)[C@@H](NC(=O)[C@H](CC(C)C)NC(=O)[C@H](CO)NC(C)=O)[C@@H](C)O)[C@@H](C)CC)[C@@H](C)O)[C@@H](C)O)C(C)C)C(C)C)C(=O)N[C@@H](CC(=O)O)C(=O)N[C@@H](CC(C)C)C(=O)N[C@@H](CCCCN)C(=O)N[C@@H](CCC(=O)O)C(=O)N[C@@H](CC(C)C)C(N)=O` gave a CC50 in the data set with Huh-7 greater than 50000 nM. Moreover, in the data set on Mus musculus, the outcome was Active.
Take `CC[C@H](C)[C@H](NC(=O)[C@H](C)NC(=O)[C@H](CCC(=O)O)NC(=O)[C@H](CCC(=O)O)NC(=O)[C@H](CC(C)C)NC(=O)[C@H](CCCCN)NC(=O)[C@H](CCCCN)NC(=O)[C@H](CCSC)NC(=O)[C@H](CCC(=O)O)NC(=O)[C@H](Cc1ccc(O)cc1)NC(=O)[C@H](CCC(=O)O)NC(=O)[C@H](CC(C)C)NC(=O)[C@H](CC(=O)O)NC(=O)[C@H](CC(C)C)NC(=O)[C@H](Cc1ccccc1)NC(=O)[C@@H](NC(=O)[C@@H](NC(=O)[C@H](CC(N)=O)NC(=O)[C@@H](NC(=O)[C@H](CCC(N)=O)NC(=O)[C@H](CC(=O)O)NC(=O)[C@H](CC(C)C)NC(=O)[C@H](CO)NC(C)=O)[C@@H](C)CC)C(C)C)[C@@H](C)O)C(=O)N[C@@H](CCCCN)C(=O)N[C@@H](CCCCN)C(=O)N[C@@H](CC(C)C)C(=O)N[C@@H](CCC(=O)O)C(=O)N[C@@H](CCC(=O)O)C(=O)N[C@@H](CO)C(=O)N[C@@H](Cc1ccc(O)cc1)C(=O)N[C@H](C(=O)N[C@@H](CC(=O)O)C(=O)N[C@@H](CC(C)C)C(=O)N[C@@H](CCCCN)C(=O)N[C@@H](CCC(=O)O)C(=O)N[C@@H](CC(C)C)C(N)=O)[C@@H](C)CC`: in the data set with SARS-CoV-2 [7], the result was Active. For the same compound, the IC50 with Human coronavirus OC43 [8] is 280 nM; with Human coronavirus OC43 [9], 970 nM. Also, in “in vitro [10]”, the CC50 at 48 h is greater than 40000 nM.
Turning to `CC[C@H](C)[C@H](NC(C)=O)C(=O)N[C@@H](CCC(=O)O)C(=O)N[C@@H](CCC(=O)O)C(=O)N[C@H](C(=O)N[C@H](C(=O)N[C@@H](CCCCN)C(=O)N[C@@H](CCCCN)C(=O)N[C@H](C(=O)N[C@@H](Cc1c[nH]cn1)C(=O)N[C@@H](Cc1c[nH]cn1)C(=O)N[C@H](C(=O)N[C@@H](CCC(=O)O)C(=O)N[C@@H](CCCNC(=N)N)C(=O)N[C@@H](C)C(=O)N[C@H](C(=O)N[C@@H](CCC(=O)O)C(=O)N[C@@H](C)C(=O)N[C@@H](CCC(N)=O)C(=O)N[C@@H](CCC(N)=O)C(=O)N[C@@H](CCCCN)C(=O)N[C@@H](CC(C)C)C(=O)N[C@@H](CC(C)C)C(=O)N[C@@H](CCC(N)=O)C(=O)N[C@@H](CC(C)C)C(=O)N[C@H](C(=O)N[C@H](C(=O)N[C@@H](Cc1c[nH]c2ccccc12)C(=O)NCC(=O)N[C@H](C(=O)N[C@@H](CCCCN)C(=O)N[C@@H](CCC(N)=O)C(=O)N[C@@H](CC(C)C)C(=O)N[C@@H](CCC(N)=O)C(=O)N[C@@H](C)C(=O)N[C@@H](CCCNC(=N)N)C(=O)N[C@H](C(=O)N[C@@H](CC(C)C)C(N)=O)[C@@H](C)CC)[C@@H](C)CC)C(C)C)[C@@H](C)O)[C@@H](C)CC)[C@@H](C)CC)[C@@H](C)CC)C(C)C)[C@@H](C)CC` (Ac-IEEIVKKIHHIERAIEAQQKLLQLTVWGIKQLQARIL-NH2), the concentration for half-maximal inhibition (IC50) in data set [1] is 298 nM; in data set [2], 353 nM; in data set [3], 472 nM; in data set [4] it was 176 nM; in data set [5], 18.5 nM; with SARS-CoV-2 [11], greater than 20000 nM. Besides, the IC50 with Human coronavirus OC43 [8] and in the data set with Human coronavirus OC43 [9] was greater than 20000 nM each time.
